# Results taken from ChEMBL document CHEMBL1649165, “Activity profile in vitro of micafungin against Spanish clinical isolates of common and emerging species of yeasts and molds” (2009).
# Columns and labels:
# Format in all cases: functional
# [1] = test system: Candida albicans; assay: Antimicrobial activity against Candida albicans by broth microdilution method
# Summary of the method: (§1)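 Clinical isolates from human patients, tested by broth microdilution using the AFST-EUCAST reference procedure for fermentative yeasts. The MIC was read per that reference method.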
# [2] = test system: Candida parapsilosis; assay: Antimicrobial activity against Candida parapsilosis by broth microdilution method; conditions: Lodderomyces parapsilosis; summary of the method: as §1
# [3] = test system: Candida tropicalis; assay: Antimicrobial activity against Candida tropicalis by broth microdilution method; summary of the method: as §1
# [4] = test system: Nakaseomyces glabratus; assay: Antimicrobial activity against Candida glabrata by broth microdilution method; summary of the method: as §1
# [5] = test system: Pichia kudriavzevii; assay: Antimicrobial activity against Candida krusei by broth microdilution method; summary of the method: as §1
# [6] = test system: Meyerozyma guilliermondii; assay: Antimicrobial activity against Candida guilliermondii by broth microdilution method; summary of the method: as §1
# [7] = test system: Clavispora lusitaniae; assay: Antimicrobial activity against Candida lusitaniae by broth microdilution method; summary of the method: as §1
# [8] = test system: Kluyveromyces marxianus; assay: Antimicrobial activity against Candida kefyr by broth microdilution method; summary of the method: as §1
# [9] = test system: Diutina rugosa; assay: Antimicrobial activity against Candida rugosa by broth microdilution method; summary of the method: as §1
# [10] = test system: Debaryomyces hansenii; assay: Antimicrobial activity against Candida famata by broth microdilution method; summary of the method: as §1
# [11] = test system: Wickerhamomyces anomalus; assay: Antimicrobial activity against Candida pelliculosa by broth microdilution method; conditions: Hansenula anomala; summary of the method: as §1
# [12] = test system: Torulaspora delbrueckii; assay: Antimicrobial activity against Candida coliculosa by broth microdilution method; summary of the method: as §1
# [13] = test system: Pichia norvegensis; assay: Antimicrobial activity against Candida norvegensis by broth microdilution method; summary of the method: as §1
# [14] = test system: [Candida] intermedia; assay: Antimicrobial activity against Candida intermedia by broth microdilution method; conditions: Sungouiella intermedia; summary of the method: as §1
# [15] = test system: [Candida] inconspicua; assay: Antimicrobial activity against Candida inconspicua by broth microdilution method; conditions: Pichia inconspicua; summary of the method: as §1
# [16] = test system: Candida metapsilosis; assay: Antimicrobial activity against Candida metapsilosis by broth microdilution method; conditions: Lodderomyces metapsilosis; summary of the method: as §1
# [17] = test system: Candida orthopsilosis; assay: Antimicrobial activity against Candida orthopsilosis by broth microdilution method; conditions: Lodderomyces orthopsilosis; summary of the method: as §1
# [18] = test system: Kazachstania pintolopesii; assay: Antimicrobial activity against Candida pintolopesii by broth microdilution method; conditions: Arxiozyma pintolopesii; summary of the method: as §1
# [19] = test system: [Candida] zeylanoides; assay: Antimicrobial activity against Candida zeylanoides by broth microdilution method; conditions: Dujonia zeylanoides; summary of the method: as §1
# [20] = test system: Magnusiomyces capitatus; assay: Antimicrobial activity against Dipodascus capitatus by broth microdilution method
# [21] = test system: Saccharomyces cerevisiae; assay: Antimicrobial activity against Saccharomyces cerevisiae by broth microdilution method
# [22] = test system: Yarrowia lipolytica; assay: Antimicrobial activity against Yarrowia lipolytica by broth microdilution method
# [23] = test system: Geotrichum candidum; assay: Antimicrobial activity against Galactomyces geotrichum by broth microdilution method
# [24] = test system: Cryptococcus deneoformans; assay: Antimicrobial activity against Cryptococcus neoformans var. neoformans by broth microdilution method
# Summary of the method: (§2)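 Clinical isolates of nonfermentative yeasts, tested by broth microdilution following EUCAST recommendations. The only change from that method was a minor modification to improve growth.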
# [25] = test system: Trichosporon asahii; assay: Antimicrobial activity against Trichosporon asahii by broth microdilution method
# Summary of the method: (§3)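 Nonfermentative yeast clinical isolates (Rhodotorula, Trichosporon) tested by broth microdilution. The EUCAST yeast recommendations were followed strictly, with one minor modification to improve growth. MIC was read as the endpoint.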
# [26] = test system: Rhodotorula mucilaginosa; assay: Antimicrobial activity against Rhodotorula mucilaginosa by broth microdilution method; summary of the method: as §3
# [27] = test system: Trichosporon inkin; assay: Antimicrobial activity against Trichosporon inkin by broth microdilution method; summary of the method: as §3
# [28] = test system: Trichosporon ovoides; assay: Antimicrobial activity against Trichosporon ovoides by broth microdilution method; summary of the method: as §3
# [29] = test system: Trichosporon dermatis; assay: Antimicrobial activity against Trichosporon dermatis by broth microdilution method; conditions: Cutaneotrichosporon dermatis; summary of the method: as §3
# [30] = test system: Trichosporon jirovecii; assay: Antimicrobial activity against Trichosporon jirovecii by broth microdilution method; conditions: Cutaneotrichosporon jirovecii; summary of the method: as §3
# [31] = test system: Naganishia albida; assay: Antimicrobial activity against Cryptococcus albidus by broth microdilution method; summary of the method: as §2
# [32] = test system: Ustilago; assay: Antimicrobial activity against Ustilago spp by broth microdilution method
# [33] = test system: Rhodotorula glutinis; assay: Antimicrobial activity against Rhodotorula glutinis by broth microdilution method; summary of the method: as §3
# [34] = test system: Papiliotrema laurentii; assay: Antimicrobial activity against Cryptococcus laurentii by broth microdilution method; summary of the method: as §2
# [35] = test system: Trichosporon domesticum; assay: Antimicrobial activity against Trichosporon mycotoxinivorans by broth microdilution method; conditions: Apiotrichum domesticum
# Summary of the method: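 Spanish human clinical isolates were tested as nonfermentative yeasts by broth microdilution. The method strictly followed the EUCAST recommendations, with a minor modification to improve growth, and the read-out was the MIC.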
# [36] = test system: Trichosporon; assay: Antimicrobial activity against Trichosporon spp. by broth microdilution method; summary of the method: as §3
smiles,measurement,setting,value
OC(Cn1cncn1)(Cn1cncn1)c1ccc(F)cc1F [FLUCONAZOLE],MIC50,[1],0.12 µg/mL
same,MIC90,[1],0.25 µg/mL
same,MIC50,[2],0.5 µg/mL
same,MIC90,[2],1 µg/mL
same,MIC50,[3],0.25 µg/mL
same,MIC90,[3],2 µg/mL
same,MIC50,[4],4 µg/mL
same,MIC90,[4],32 µg/mL
same,MIC50,[5],32 µg/mL
same,MIC90,[5],> 64 µg/mL
same,MIC50,[6],4 µg/mL
same,MIC90,[6],> 64 µg/mL
same,MIC50,[7],0.25 µg/mL
same,MIC90,[7],1 µg/mL
same,MIC50,[8],0.25 µg/mL
same,MIC90,[8],0.5 µg/mL
same,MIC50,[9],8 µg/mL
same,MIC90,[9],> 64 µg/mL
same,MIC50,[10],8 µg/mL
same,MIC90,[10],> 64 µg/mL
same,MIC50,[11],8 µg/mL
same,MIC90,[11],> 64 µg/mL
same,MIC50,[12],8 µg/mL
same,MIC90,[12],> 64 µg/mL
same,MIC50,[13],8 µg/mL
same,MIC90,[13],> 64 µg/mL
same,MIC50,[14],8 µg/mL
same,MIC90,[14],> 64 µg/mL
same,MIC50,[15],8 µg/mL
same,MIC90,[15],> 64 µg/mL
same,MIC50,[16],8 µg/mL
same,MIC90,[16],> 64 µg/mL
same,MIC50,[17],8 µg/mL
same,MIC90,[17],> 64 µg/mL
same,MIC50,[18],8 µg/mL
same,MIC90,[18],> 64 µg/mL
same,MIC50,[19],8 µg/mL
same,MIC90,[19],> 64 µg/mL
same,MIC50,[20],16 µg/mL
same,MIC90,[20],32 µg/mL
same,MIC50,[21],4 µg/mL
same,MIC90,[21],> 64 µg/mL
same,MIC50,[22],8 µg/mL
same,MIC90,[22],> 64 µg/mL
same,MIC50,[23],64 µg/mL
same,MIC90,[23],> 64 µg/mL
same,MIC50,[24],16 µg/mL
same,MIC90,[24],> 64 µg/mL
same,MIC50,[25],16 µg/mL
same,MIC90,[25],> 64 µg/mL
same,MIC50,[26],> 64 µg/mL
same,MIC90,[26],> 64 µg/mL
same,MIC50,[27],4 µg/mL
same,MIC90,[27],4 µg/mL
same,MIC50,[28],16 µg/mL
same,MIC90,[28],> 64 µg/mL
same,MIC50,[29],16 µg/mL
same,MIC90,[29],> 64 µg/mL
same,MIC50,[30],16 µg/mL
same,MIC90,[30],> 64 µg/mL
same,MIC50,[31],16 µg/mL
same,MIC90,[31],> 64 µg/mL
same,MIC50,[32],16 µg/mL
same,MIC90,[32],> 64 µg/mL
same,MIC50,[33],16 µg/mL
same,MIC90,[33],> 64 µg/mL
same,MIC50,[34],16 µg/mL
same,MIC90,[34],> 64 µg/mL
same,MIC50,[35],16 µg/mL
same,MIC90,[35],> 64 µg/mL
same,MIC50,[36],16 µg/mL
same,MIC90,[36],> 64 µg/mL
Nc1nc(=O)[nH]cc1F [FLUCYTOSINE],MIC50,[1],0.12 µg/mL
same,MIC90,[1],0.5 µg/mL
same,MIC50,[2],0.12 µg/mL
same,MIC90,[2],0.25 µg/mL
same,MIC50,[3],0.12 µg/mL
same,MIC90,[3],0.25 µg/mL
same,MIC50,[4],0.12 µg/mL
same,MIC90,[4],0.25 µg/mL
same,MIC50,[5],4 µg/mL
same,MIC90,[5],8 µg/mL
same,MIC50,[6],0.12 µg/mL
same,MIC90,[6],0.25 µg/mL
same,MIC50,[7],0.12 µg/mL
same,MIC90,[7],16 µg/mL
same,MIC50,[8],0.5 µg/mL
same,MIC90,[8],4 µg/mL
same,MIC50,[9],0.25 µg/mL
same,MIC90,[9],16 µg/mL
same,MIC50,[10],0.25 µg/mL
same,MIC90,[10],16 µg/mL
same,MIC50,[11],0.25 µg/mL
same,MIC90,[11],16 µg/mL
same,MIC50,[12],0.25 µg/mL
same,MIC90,[12],16 µg/mL
same,MIC50,[13],0.25 µg/mL
same,MIC90,[13],16 µg/mL
same,MIC50,[14],0.25 µg/mL
same,MIC90,[14],16 µg/mL
same,MIC50,[15],0.25 µg/mL
same,MIC90,[15],16 µg/mL
same,MIC50,[16],0.25 µg/mL
same,MIC90,[16],16 µg/mL
same,MIC50,[17],0.25 µg/mL
same,MIC90,[17],16 µg/mL
same,MIC50,[18],0.25 µg/mL
same,MIC90,[18],16 µg/mL
same,MIC50,[19],0.25 µg/mL
same,MIC90,[19],16 µg/mL
same,MIC50,[20],0.12 µg/mL
same,MIC90,[20],1 µg/mL
same,MIC50,[21],0.12 µg/mL
same,MIC90,[21],0.5 µg/mL
same,MIC50,[22],> 64 µg/mL
same,MIC90,[22],> 64 µg/mL
same,MIC50,[23],0.12 µg/mL
same,MIC90,[23],0.25 µg/mL
same,MIC50,[24],16 µg/mL
same,MIC90,[24],32 µg/mL
same,MIC50,[25],32 µg/mL
same,MIC90,[25],> 64 µg/mL
same,MIC50,[26],0.25 µg/mL
same,MIC90,[26],1 µg/mL
same,MIC50,[27],64 µg/mL
same,MIC90,[27],> 64 µg/mL
same,MIC50,[28],16 µg/mL
same,MIC90,[28],> 64 µg/mL
same,MIC50,[29],16 µg/mL
same,MIC90,[29],> 64 µg/mL
same,MIC50,[30],16 µg/mL
same,MIC90,[30],> 64 µg/mL
same,MIC50,[31],16 µg/mL
same,MIC90,[31],> 64 µg/mL
same,MIC50,[32],16 µg/mL
same,MIC90,[32],> 64 µg/mL
same,MIC50,[33],16 µg/mL
same,MIC90,[33],> 64 µg/mL
same,MIC50,[34],16 µg/mL
same,MIC90,[34],> 64 µg/mL
same,MIC50,[35],16 µg/mL
same,MIC90,[35],> 64 µg/mL
same,MIC50,[36],16 µg/mL
same,MIC90,[36],> 64 µg/mL
